Experimental data taken from ChEMBL document CHEMBL1122741, “Substituted 5,6-dihydrofuro[3,2-f]-1,2-benzisoxazole-6-carboxylic acids: high-ceiling diuretics with uricosuric activity” (J Med Chem, 1984).
One block for each molecule: values may come before it. Activity calls are given as the source filed them. The rule behind the calls is not given here.

Tests used:
[1] = tested on: Mus musculus; experiment: ED6 (natriuretic potency) is the oral dose(mg/kg) required to produce an excretion of 6 milliequivalents of Na+per kilogram during 0-4 hr in male mice (Highest dose tested was 50 mg/kg); assay type: functional
Outline: (§1)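 Male mice, 16-30 g, fed ad libitum beforehand. Compound in 0.2% hydroxypropylmethylcellulose given po at 10 mL/kg, then 0.9% saline po at 3% of body weight. Five mice pooled per metabolism cage, four cages per dose. Combined urine collected 0-4 h and assayed for Na+, K+, Cl-, uric acid as mequiv/kg per cage. ED6 from regression of Na+ against log dose.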

[2] = tested on: Rattus norvegicus; experiment: ED2(natriuretic potency) is the oral dose(mg/kg) required to produce an excretion of 2 milliequivalents of Na+per kilogram during 0-4 hr in female rats (Highest dose tested was 100 mg/kg); Inactive; assay type: functional, organism-based; parameters: dose 100 mg/kg
Outline: (§2)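 Female Sprague-Dawley rats, 175-225 g, on sucrose and water for 18 h, given 5 mg DOCA sc 2 h before dosing. Compound in 0.2% methylcellulose given by gavage at 2 mL/kg, then a 30 mL/kg load of 0.34% NaCl/0.69% KCl. Individual metabolism cages, urine collected 0-4 h for Na+, K+, Cl-. Two-stage two-dose screen at 2 rats/dose, then at least four doses at 4 rats/dose. ED2 taken from regression of Na+ excretion against log dose.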

[3] = tested on: Rattus norvegicus; experiment: ED2(natriuretic potency) is the oral dose(mg/kg) required to produce an excretion of 2 milliequivalents of Na+per kilogram during 0-4 hr in female rats (Highest dose tested was 100 mg/kg); assay type: functional; outline: as §2
[4] = tested on: Mus musculus; experiment: ED6 (natriuretic potency) is the oral dose(mg/kg) required to produce an excretion of 6 milliequivalents of Na+per kilogram during 0-4 hr in male mice (Highest dose tested was 50 mg/kg); Inactive; assay type: functional, organism-based; parameters: dose 50 mg/kg; outline: as §1
[5] = tested on: Mus musculus; experiment: Na+ excretion mequiv/kg in saline-loaded mice administered at a dose 50 […] perorally; assay type: ADME, organism-based; conditions: in vivo, po
Outline: (§3)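 Saline-loaded male mice, 16-30 g. Compound po in 0.2% hydroxypropylmethylcellulose at 10 mL/kg, vehicle alone for controls, followed by 0.9% saline po at 3% of body weight. Doses were 0.3-250 mg/kg po. Five mice per metabolism cage, four cages per dose, pooled urine collected for 4 h. Na+ reported as mean ± SEM mequiv/kg; ANOVA with Duncan's test or unpaired t test against control.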

[6] = tested on: Mus musculus; experiment: Na+ excretion mequiv/kg in saline-loaded mice administered at a dose 10 […] perorally; assay type: ADME, organism-based; conditions: in vivo, po; outline: as §3
[7] = tested on: Mus musculus; experiment: Na+ excretion mequiv/kg in saline-loaded mice administered at a dose 250 […] perorally; assay type: ADME, organism-based; conditions: in vivo, po; outline: as §3
[8] = urate excreted in 4 Cebus monkey''s during 0-6 hr; assay type: ADME; conditions: in vivo
Outline: (§4)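 Male and female Cebus monkeys, 4-6 per group, fasted for 6 h after dosing, water ad libitum. 20 mg/kg in 0.2% hydroxypropylmethylcellulose at 1.0 mL/kg by nasogastric tube, then water load of 5% body weight. Urine collected in metabolism pans at 2, 6 and 24 h and assayed for uric acid. Urate in mg/kg over 0-6 h, mean ± SEM.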

[9] = tested on: Canis familiaris; experiment: Na+ excretion mequiv/kg in 6 conscious female dogs administered perorally during 0-6 hr; assay type: ADME, organism-based, Canis lupus familiaris; conditions: dog, in vivo, po
Outline: (§5)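 Conscious female dogs dosed at 3 mg/kg po, except one reference at 10 mg/kg, one dose per dog. Urine collected to 6 h and centrifuged; heparinized venous plasma taken at each collection. Na+ and urate measured by standard methods, mean ± SEM over 0-6 h. Compared with vehicle by ANOVA/Duncan's test or unpaired t test.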

[10] = organism: Canis familiaris; experiment: urate excreted in 6 female dogs during 0-6 hr; assay type: ADME, organism-based, Canis lupus familiaris; conditions: dog, in vivo; outline: as §5
[11] = tested on: Canis familiaris; experiment: ED5(natriuretic potency) is the oral dose(mg/kg) required to produce an excretion of 5 milliequivalents of Na+per kilogram during 0-6 hr in female dogs (Highest dose tested was 30 mg/kg); Inactive; assay type: functional, organism-based; parameters: dose 30 mg/kg; conditions: Canis lupus familiaris
Outline: (§6)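 Female dogs, conscious, one oral dose per dog per experiment. Urine collected and centrifuged; venous plasma drawn at each collection time. Samples assayed for Na+, K+, Cl-, urate and glucose by standard methods. Cumulative Na+ output expressed as mequiv/kg over 6 h, at least two dogs/dose. ED5 read from regression of Na+ excretion against log dose.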

[12] = tested on: Mus musculus; experiment: Na+ excretion mequiv/kg in saline-loaded mice administered at a dose 3 […] perorally; assay type: ADME, organism-based; conditions: in vivo, po; outline: as §3
[13] = tested on: Mus musculus; experiment: Na+ excretion mequiv/kg in saline-loaded mice administered at a dose 30 […] perorally; assay type: ADME, organism-based; conditions: in vivo, po; outline: as §3
[14] = tested on: Canis familiaris; experiment: Na+ excretion mequiv/kg in 4 conscious female dogs administered perorally during 0-6 hr; assay type: ADME, organism-based, Canis lupus familiaris; conditions: dog, in vivo, po; outline: as §5
[15] = organism: Canis familiaris; experiment: urate excreted in 4 female dogs during 0-6 hr; assay type: ADME, organism-based, Canis lupus familiaris; conditions: dog, in vivo; outline: as §5
[16] = tested on: Mus musculus; experiment: Na+ excretion mequiv/kg in 4 saline-loaded mice administered at a dose 50 […] perorally; assay type: ADME, organism-based; conditions: in vivo, po; outline: as §3
[17] = tested on: Canis familiaris; experiment: ED5(natriuretic potency) is the oral dose(mg/kg) required to produce an excretion of 5 milliequivalents of Na+per kilogram during 0-6 hr in female dogs (Highest dose tested was 30 mg/kg); assay type: functional, Canis lupus familiaris; outline: as §6
[18] = tested on: Mus musculus; experiment: Na+ excretion mequiv/kg in saline-loaded mice administered at a dose 2 […] perorally; assay type: ADME, organism-based; conditions: in vivo, po; outline: as §3
[19] = organism: Canis familiaris; experiment: urate excreted in female dogs during 0-6 hr; assay type: ADME, organism-based, Canis lupus familiaris; conditions: dog, in vivo; outline: as §5
[20] = urate excreted in 6 Cebus monkey''s during 0-6 hr; assay type: ADME; conditions: in vivo; outline: as §4
[21] = tested on: Canis familiaris; experiment: Na+ excretion mequiv /kg in conscious female dogs administered perorally during 0-6 hr; assay type: ADME, organism-based, Canis lupus familiaris; conditions: dog, in vivo, po; outline: as §5
[22] = tested on: Mus musculus; experiment: Na+ excretion mequiv /kg in saline-loaded mice administered at a dose 10 […] perorally; assay type: ADME, organism-based; conditions: in vivo, po; outline: as §3
[23] = tested on: Mus musculus; experiment: Na+ excretion mequiv /kg in saline-loaded mice administered at a dose 2 […] perorally; assay type: ADME, organism-based; conditions: in vivo, po; outline: as §3
[24] = tested on: Mus musculus; experiment: Na+ excretion mequiv /kg in saline-loaded mice administered at a dose 50 […] perorally; assay type: ADME, organism-based; conditions: in vivo, po; outline: as §3

Structure (SMILES): O=C(O)C1Cc2cc3c(-c4ccccc4F)noc3cc2O1 (configuration not stated)
ED6 [1]: 100 mg/kg
ED2 [2]: inactive

Structure (SMILES): O=C(O)C1Cc2cc3c(-c4ccccc4F)noc3c(Br)c2O1 (configuration not stated)
ED2 [3]: 117.5 mg/kg
ED6 [1]: 9.9 mg/kg

Structure (SMILES): COc1c2c(cc3c(-c4ccccc4F)noc13)CC(C(=O)O)O2 (configuration not stated)
ED2 [3]: 210 mg/kg
ED6 [4]: inactive

Na+ excretion [5]: 6.3 m equiv kg-1
Na+ excretion [6]: 3.7 m equiv kg-1
Na+ excretion [7]: 7.7 m equiv kg-1
Excretion [8]: 11.81 mg/kg
Na+ excretion [9]: 1.54 m equiv kg-1
Excretion [10]: 0.8 mg/kg
Structure (SMILES): O=C(O)COc1ccc(C(=O)c2cccs2)c(Cl)c1Cl

Structure (SMILES): CCOC(=O)C1Cc2cc3c(-c4ccccc4F)noc3c(Cl)c2O1 (configuration not stated)
ED2 [2]: inactive
ED6 [4]: inactive

Structure (SMILES): O=C(O)C1Cc2cc3c(-c4ccccc4Cl)noc3c(Cl)c2O1 (configuration not stated)
ED2 [3]: 22.5 mg/kg
ED6 [4]: inactive

Structure (SMILES): CC(C)Cc1noc2c(Cl)c3c(cc12)CC(C(=O)O)O3 (configuration not stated)
ED2 [3]: 0.23 mg/kg
ED6 [1]: 0.47 mg/kg
ED5 [11]: inactive

Structure (SMILES): CCc1noc2c(Cl)c3c(cc12)CC(C(=O)O)O3 (configuration not stated)
ED2 [3]: 3.8 mg/kg
ED6 [1]: 6.8 mg/kg
ED5 [11]: inactive

Na+ excretion [12]: 4.5 m equiv kg-1
Na+ excretion [13]: 6.7 m equiv kg-1
Structure (SMILES): NS(=O)(=O)c1cc2c(cc1Cl)NCNS2(=O)=O [HYDROCHLOROTHIAZIDE]

Na+ excretion [14]: 1.44 m equiv kg-1
Na+ excretion [6]: 8 m equiv kg-1
Excretion [8]: 9.53 mg/kg
Excretion [15]: 0.71 mg/kg
Na+ excretion [16]: 12.6 m equiv kg-1
Na+ excretion [18]: 4 m equiv kg-1
Structure (SMILES): CC1(c2ccccc2)Cc2cc(OCC(=O)O)c(Cl)c(Cl)c2C1=O (configuration not stated) [INDACRINONE]
ED2 [3]: 5.2 mg/kg
ED6 [1]: 4.4 mg/kg
ED5 [17]: 7.64 mg/kg

Structure (SMILES): O=C(O)C1Cc2cc3c(-c4cccs4)noc3c(Cl)c2O1 (configuration not stated)
ED2 [3]: >100 mg/kg
ED6 [4]: inactive

Excretion [19]: 1.32 mg/kg
Excretion [20]: 8.34 mg/kg
Na+ excretion [21]: 7.6 m equiv kg-1
Na+ excretion [22]: 8.1 m equiv kg-1
Na+ excretion [23]: 5.5 m equiv kg-1
Na+ excretion [24]: 13.2 m equiv kg-1
Structure (SMILES): O=C(O)C1Cc2cc3c(-c4ccccc4F)noc3c(Cl)c2O1 (stereo in doubt; 29)
ED6 ([1]; 50 mg/kg): 2.95 mg/kg
ED5 ([17]; 30 mg/kg): 0.71 mg/kg

Structure (SMILES): O=C(O)C1Cc2cc3c(-c4cccc(F)c4)noc3c(Cl)c2O1 (configuration not stated)
ED2 [3]: 63 mg/kg
ED6 [4]: inactive

Structure (SMILES): O=C(O)C1Cc2cc3c(-c4ccc(O)cc4)noc3c(Cl)c2O1 (configuration not stated)
ED2 [3]: 190 mg/kg
ED6 [4]: inactive
